Compound activity (PubChem)
An excerpt weighted towards active compounds, which were near 4.6% of everything screened.
GPR7 antagonist: GPR7 receptor antagonists, primary screen, cell-based, fluorescence, single concentration; Neuropeptides B/W receptor type 1 (Homo sapiens), P48145; GPR7-expressing cells, fluorescence antagonist assay; inhibition, % at 4.4 µM; hit rate 1.1% among 290,000; AID 1861, 2009; in the data active = inhibition above about 16%, passing the limit was not always enough;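 also: cells stimulated with the agonist NPW; 0% = agonist with vehicle and 100% = vehicle without agonist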
Target sequence (P48145 whole entry, looked up): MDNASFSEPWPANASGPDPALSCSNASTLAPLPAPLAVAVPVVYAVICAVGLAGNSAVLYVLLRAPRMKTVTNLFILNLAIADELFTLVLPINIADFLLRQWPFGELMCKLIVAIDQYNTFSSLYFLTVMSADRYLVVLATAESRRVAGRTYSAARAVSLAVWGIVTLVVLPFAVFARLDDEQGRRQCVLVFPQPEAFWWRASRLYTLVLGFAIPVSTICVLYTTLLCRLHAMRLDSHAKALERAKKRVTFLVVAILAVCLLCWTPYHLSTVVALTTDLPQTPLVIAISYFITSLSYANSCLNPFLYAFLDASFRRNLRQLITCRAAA
OX1R antag-1: OX1R (HCRTR1) antagonists, primary screen, fluorescence, CHO/OX1R cells, Fluo-8 calcium, orexin A; Orexin/Hypocretin receptor type 1 (Homo sapiens), O43613; Fluo-8 calcium fluorescence; inhibition, % at 5 µM; hit rate 0.43% among 330,000;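 active = inhibition above its plate's threshold, mean inhibition of all tested compounds on the plate plus 3 SD, cut at about 37% in these data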;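 also: 0% = orexin A challenge wells and 100% = SB-334867-A antagonist wells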
Target sequence (O43613 whole entry, looked up): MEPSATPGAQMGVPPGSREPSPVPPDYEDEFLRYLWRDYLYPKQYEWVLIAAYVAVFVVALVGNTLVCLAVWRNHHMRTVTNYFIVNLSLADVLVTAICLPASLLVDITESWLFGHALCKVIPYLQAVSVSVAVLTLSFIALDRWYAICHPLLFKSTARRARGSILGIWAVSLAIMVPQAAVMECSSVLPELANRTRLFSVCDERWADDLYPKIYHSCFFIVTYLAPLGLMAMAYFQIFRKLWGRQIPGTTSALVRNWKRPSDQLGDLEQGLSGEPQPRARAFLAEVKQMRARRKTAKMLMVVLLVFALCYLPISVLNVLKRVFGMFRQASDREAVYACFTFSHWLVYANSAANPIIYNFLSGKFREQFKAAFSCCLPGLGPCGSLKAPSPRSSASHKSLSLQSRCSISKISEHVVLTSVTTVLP
TAAR1 agonist: human TAAR1 agonists, primary screen, Fluo-8 calcium fluorescence, CHO RD-HGA16 cells; AID 624467, 2012; hit rate 0.99% among 360,000; vehicle wells 0%, saturating PEA agonist 100%; activation, % at 3 µM;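 active = activation above the mean activation of all test compounds in the run plus 3 SD, cut at about 38% in these data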
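Repeats: no replicates (n 1) | Material: CHO-derived RD-HGA16 cells with stable Gα16 and human TAAR1 | Technique: Kinetic Fluo-8 calcium fluorescence | Schedule: 17-24 h seeding, 75 min 37 °C dye, 30 min RT | Evaluation: % activation from peak over basal fluorescence ratio, DMSO-to-PEA scaled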
TAAR1 antag: human TAAR1 antagonists, primary screen, Fluo-8 calcium fluorescence, CHO RD-HGA16 cells | Trace amine-associated receptor 1 (Homo sapiens), Q96RJ0 | antagonist | inhibition, % at 3 µM | hit rate 1.5% among 360,000;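 active = inhibition above a per-plate cutoff, the mean inhibition of test compounds on that plate plus 3 SD, cut at about 49% in these data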;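 also: 0% = DMSO plus EC80 beta-PEA response and 100% = DMSO alone without agonist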
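Material: CHO RD-HGA16 cells bearing hTAAR1; compound dosing: one-point dosing, 3 µM nominal final; schedule: dye loading 75 min at 37 °C, then 30 min room temperature; measured by: calcium fluorescence with Fluo-8; control set: vehicle and agonist controls; replication: n of 1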
CHO parental Ca: ATP-evoked calcium signal inhibitors, parental CHO, primary screen, counter-screen for OX1R antagonist project, cell-based, fluorescence, Fluo-8 calcium dye. parental CHO-K1, ATP-induced calcium, Fluo-8 fluorescence. inhibition, % at 5.6 µM. hit rate 0.63% among 330,000. AID 463079, 2010;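 active = inhibition above that plate's mean sample inhibition plus 3 SD, cut at about 26% in these data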;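 also: 0% = ATP-challenged DMSO wells and 100% = DMSO wells without ATP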
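Material: Parental CHO cells | Reagent: ATP | Compound dosing: Single nominal dose of 5.6 µM per compound | Detection: Intracellular calcium via Fluo-8 no-wash fluorescent dye | Read-out: % inhibition of ATP-induced calcium mobilization | Benchmarks: Low control ATP plus DMSO, high control DMSO only | Replicates: Singlicate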
OX1R antag-2: antagonists of human orexin 1 receptor (OX1R); inhibition, % at 6.6 µM; OX1R-expressing cells, FRET antagonist read-out; Orexin/Hypocretin receptor type 1 (Homo sapiens), O43613; hit rate 1.8% among 330,000; AID 485270, 2010; in the data active = inhibition mostly above about 38%, no sharp cut-off; inactive = mostly below about 40%;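 also: 0% = agonist challenge alone and 100% = reference antagonist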
nonsel antag count: nonselective antagonists in TAAR1 counter-screen cells, counter-screen for hTAAR1 antagonist project, cell-based, fluorescence, calcium | shares compounds with TAAR1 antag | counterscreen cell line, antagonist mode | inhibition, % at 3 µM | hit rate 77% among 2,400; in the data active = inhibition above about 22%;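 also: CHO-Ga16 host cells stimulated with ATP at an EC80 level; 0% = agonist EC80 plus vehicle and 100% = vehicle without agonist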
TAAR1 ant conf: human TAAR1 antagonists, retest of hits, confirmation, cell-based, fluorescence; shares compounds with TAAR1 antag; hit rate 40% among 2,400; TAAR1-expressing cells, fluorescence antagonist read-out; AID 651785, 2012; inhibition, % at 3 µM; in the data active = inhibition above about 49%;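 also: CHO-Ga16 host cells challenged with agonist PEA near its EC80; 0% = agonist at EC80 plus vehicle and 100% = vehicle with no agonist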
Ga16 nonsel ag: calcium activation in Ga16-expressing cells, counter-screen for TAAR1 antagonist project, cell-based, fluorescence; activation, % at 3 µM; AID 651953, 2012; hit rate 18% among 2,400; agonist counterscreen; shares compounds with TAAR1 antag; in the data active = activation above about 12%;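 also: 0% = vehicle wells and 100% = saturating stimulus response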
TAAR1 ag count: TAAR1 activation by candidate antagonists – cell-based, fluorescence, counter-screen for TAAR1 antagonist project; shares compounds with TAAR1 antag; hTAAR1 cell line, agonist mode; activation, % at 3 µM; hit rate 2% among 2,400; in the data active = activation above about 37%;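 also: CHO cells stably expressing TAAR1 with calcium dye readout; 0% = DMSO vehicle and 100% = full agonist response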
Active calls of the source: *; / = no result shown.

SMILES | GPR7 antagonist | OX1R antag-1 | TAAR1 agonist | TAAR1 antag | CHO parental Ca | OX1R antag-2 | nonsel antag count | TAAR1 ant conf | Ga16 nonsel ag | TAAR1 ag count
Cc1cc(C)cc(OCC(=O)Nc2ccc(N3CCN(C(=O)c4ccco4)CC3)cc2)c1 | -10 | 10 | 23 | 74* | 5 | 26 | 43* | 62* | 12* | 9
O=C(COc1ccccc1Cl)NC(=S)Nc1ccc(CN2CCOCC2)cc1 | 1 | -31 | 12 | 73* | -22 | 9 | 47* | 51* | 11 | 12
O=C(c1nn(Cc2ccccc2)c(=O)c2ccccc12)N1CCN(C/C=C/c2ccccc2)CC1 | -4 | -18 | 10 | 50* | -23 | 20 | 18 | 27 | 3 | 4
COc1ccc(CSc2ccc(-c3nc4ccccn4c3NCc3ccccc3)cc2OC)cc1 | / | -34 | 18 | 71* | -3 | 28 | 30* | 48 | 4 | 9
COc1ccc(C2=NO[C@@H]3[C@@H]4C[C@@H]([C@H]5C(=O)N(c6ccc7c(c6)OCO7)C(=O)[C@@H]45)[C@H]23)cc1OC | -3 | -19 | 0 | -4 | -8 | 13 | / | / | / | /
CN(Cc1ccc2c(c1)CCCN2C)C(=O)[C@H]1O[C@@H](n2ccc(=O)[nH]c2=O)[C@H](O)[C@@H]1O | / | / | 2 | 1 | / | / | / | / | / | /
CC1CCCCN1CCNC(=O)C1CCN(S(=O)(=O)c2cccc3nsnc23)CC1 (stereo not given) | -3 | -1 | 2 | -39 | -17 | 34 | / | / | / | /
Cc1ccc(C(=O)Nc2ccc3c(c2)C(=O)N(CC2CCCO2)C3=O)cc1 (stereo not given) | -3 | 9 | 3 | -12 | -10 | 10 | / | / | / | /
COc1cc(CNCCN2CCOCC2)ccc1OCc1ccc(Cl)cc1 | 9 | -15 | 4 | -7 | -18 | 23 | / | / | / | /
O=C1c2ccccc2C(=O)N1CCc1nc(-c2ccc(Cl)cc2)no1 | -1 | -10 | 19 | 63* | -5 | 8 | 29* | 37 | 6 | 2
COc1cc(NC(=O)c2csc(-c3ccncc3)n2)cc(C(=O)Nc2cccc(C(F)(F)F)c2)c1 | / | -21 | 9 | 74* | -17 | 27 | 35* | 55* | 6 | 5
CCOC(=O)N1CCN(C(=O)C2CCN(S(=O)(=O)c3ccc(NC(C)=O)cc3)CC2)CC1 | 10 | -2 | 5 | -18 | -5 | 5 | / | / | / | /
O=C(Nn1cnnc1)c1ccc([N+](=O)[O-])cc1Cl | / | -14 | 2 | -27 | -9 | 16 | / | / | / | /
CCOC(=O)C1=C[C@@H](CC)N(S(=O)(=O)c2ccc([N+](=O)[O-])cc2)[C@H]1c1ccccc1 | / | / | 0 | 72* | / | / | 30* | 38 | 2 | 4
O=C(COC(=O)CNC(=O)c1ccc(Cl)cc1Cl)NC(=O)NCc1ccccc1 | / | -30 | 3 | -27 | -15 | 0 | / | / | / | /
COCCOC(=O)c1c(C)n(C)c2ccc(OC(=O)c3ccccc3OC)cc12 | -12 | -28 | 12 | 53* | -12 | 9 | 26* | 45 | 9 | 7
Cc1c(-n2c(O)c(C3=c4ccccc4=NC3=O)sc2=O)c(=O)n(-c2ccccc2)n1C | -8 | -13 | 13 | 6 | -6 | 15 | / | / | / | /
N=c1c2c(ncn1CCN1CCOCC1)Oc1cc(O)ccc1C2c1ccccc1 (stereo not given) | -9 | -20 | 18 | 75* | -10 | 12 | 22* | 40 | 8 | 10
Cc1cc(C)cc(NC(=O)CSc2nnc(Cc3cccn3C)n2-c2ccc(F)cc2)c1 | -8 | -18 | 2 | -9 | -17 | 18 | / | / | / | /
COc1ccc(Cl)cc1NC(=O)CN(C)C(=O)c1ccc2c(c1)CC(c1ccccc1)OC2=O (stereo not given) | / | -4 | 22 | 65* | -11 | -4 | 33* | 53* | 12* | 14
Cc1cccc(C)c1NC(=O)c1cccc(N2C(=O)C3CCC(C)CC3C2=O)c1 (stereo not given) | -3 | -34 | 7 | -27 | -13 | 29 | / | / | / | /
COc1ccc(-c2cc(CNS(=O)(=O)c3ccc(F)cc3)on2)cc1 | -9 | -16 | 1 | 23 | -20 | 33 | / | / | / | /
COc1ccc(NS(=O)(=O)c2cccc(C(=O)N/N=C/c3ccc4c(c3)OCCO4)c2)cc1 | 6 | -3 | 5 | -2 | -8 | 10 | / | / | / | /
COc1ccc(-n2c(=S)[nH]c3cc(C(=O)Nc4cc(C(N)=O)ccc4OC)ccc3c2=O)c(OC)c1 | -11 | 0 | 12 | 3 | -9 | 4 | / | / | / | /
Cc1c(C(=O)NCc2ccc3c(c2)cc(C)n3C)cccc1[N+](=O)[O-] | -22 | -42 | 10 | 67* | -5 | 2 | 30* | 51* | 7 | 8
SMILES | GPR7 antagonist | OX1R antag-1 | TAAR1 agonist | TAAR1 antag | CHO parental Ca | OX1R antag-2 | nonsel antag count | TAAR1 ant conf | Ga16 nonsel ag | TAAR1 ag count
CCOc1ccc(-c2ccc(/C=C3/C(=N)N4C(C)=CSC4=NC3=O)o2)c([N+](=O)[O-])c1 | -11 | 0 | 12 | 59* | 0 | 10 | 38* | 50* | 9 | 3
O=C(CN1CCN(Cc2ccccc2)CC1)Nc1ccc([N+](=O)[O-])cc1C(=O)Nc1ccccc1F | -12 | -42 | 16 | 58* | -24 | 19 | 29* | 51* | 7 | 13
Cc1sc2ncnc(N3CCC(C(=O)N(C)CC(=O)Nc4ccccc4Br)CC3)c2c1C | -11 | -25 | 10 | 63* | -31 | 24 | 27* | 44 | 9 | 8
CCOc1ccc(C(C(=O)NC2CCCC2)N(C(=O)c2snc(C(N)=O)c2N)c2cccc(O)c2)cc1 (stereo not given) | -12 | 24 | 17 | 99* | 25 | 14 | 37* | 81* | 8 | 8
CCCCCCn1c(=O)c(-c2ccccc2)c(O)c2ccccc21 | -11 | -23 | -2 | -6 | -18 | 14 | / | / | / | /
Cc1ccc(C(=O)NCC(=O)OCC(=O)c2ccc3c(c2)NC(=O)CO3)cc1C | -8 | 7 | 2 | -5 | -3 | 26 | / | / | / | /
COc1cc(-c2cc(C(=O)Nc3ccc(C)c(S(=O)(=O)N4CCOCC4)c3)c3ccccc3n2)cc(OC)c1OC | / | -12 | 14 | 74* | -5 | 9 | 40* | 55* | 10 | 7
